This note sets out measurements from ChEMBL document CHEMBL2046325, “Synthesis and SAR-study for novel arylpiperazine derivatives of 5-arylidenehydantoin with α₁-adrenoceptor antagonistic properties” (Bioorg Med Chem, 2012).

Broadly, the Ki is the dissociation constant of the complex between target and ligand, obtained from inhibition or displacement. Low readings indicate a stronger hold on the target, high ones a looser hold on the target. What is called pKb is −log10 of the Kb, conventionally taken in molar units. By pA2 is commonly meant a measure of antagonist potency on a negative log scale.

For assay [1], the target named is T1, Adrenergic receptor alpha-1 (Rattus norvegicus, UniProt P15823+P23944+P43140).
T1 sequence (P15823 whole entry): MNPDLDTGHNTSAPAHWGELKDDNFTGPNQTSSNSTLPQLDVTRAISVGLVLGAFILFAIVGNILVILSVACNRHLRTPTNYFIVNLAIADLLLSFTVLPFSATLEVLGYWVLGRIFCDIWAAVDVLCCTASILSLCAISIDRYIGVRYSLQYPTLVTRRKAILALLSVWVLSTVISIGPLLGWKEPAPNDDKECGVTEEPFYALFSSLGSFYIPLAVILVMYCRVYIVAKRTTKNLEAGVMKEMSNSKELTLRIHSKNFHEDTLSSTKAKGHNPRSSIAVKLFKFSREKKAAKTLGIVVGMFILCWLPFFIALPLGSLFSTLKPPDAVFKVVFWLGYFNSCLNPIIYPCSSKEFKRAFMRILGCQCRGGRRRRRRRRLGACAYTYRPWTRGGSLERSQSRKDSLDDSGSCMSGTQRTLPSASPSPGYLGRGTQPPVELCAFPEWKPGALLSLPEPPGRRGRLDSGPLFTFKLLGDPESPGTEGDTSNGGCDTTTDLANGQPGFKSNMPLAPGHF
T1 sequence (P23944 whole entry): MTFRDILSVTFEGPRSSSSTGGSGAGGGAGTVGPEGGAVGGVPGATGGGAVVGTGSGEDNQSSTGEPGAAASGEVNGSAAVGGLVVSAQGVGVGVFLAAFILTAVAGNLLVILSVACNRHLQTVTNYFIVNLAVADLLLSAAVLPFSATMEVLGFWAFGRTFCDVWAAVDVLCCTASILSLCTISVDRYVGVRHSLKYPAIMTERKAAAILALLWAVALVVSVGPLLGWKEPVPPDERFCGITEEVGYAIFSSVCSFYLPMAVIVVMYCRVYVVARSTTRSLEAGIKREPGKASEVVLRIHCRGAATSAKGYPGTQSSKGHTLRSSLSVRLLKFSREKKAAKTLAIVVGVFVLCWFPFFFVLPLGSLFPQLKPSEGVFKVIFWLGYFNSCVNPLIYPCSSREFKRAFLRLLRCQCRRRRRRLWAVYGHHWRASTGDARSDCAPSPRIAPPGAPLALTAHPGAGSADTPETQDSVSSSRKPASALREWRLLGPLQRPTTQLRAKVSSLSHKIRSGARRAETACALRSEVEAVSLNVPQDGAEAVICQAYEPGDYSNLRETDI
T1 sequence (P43140 whole entry): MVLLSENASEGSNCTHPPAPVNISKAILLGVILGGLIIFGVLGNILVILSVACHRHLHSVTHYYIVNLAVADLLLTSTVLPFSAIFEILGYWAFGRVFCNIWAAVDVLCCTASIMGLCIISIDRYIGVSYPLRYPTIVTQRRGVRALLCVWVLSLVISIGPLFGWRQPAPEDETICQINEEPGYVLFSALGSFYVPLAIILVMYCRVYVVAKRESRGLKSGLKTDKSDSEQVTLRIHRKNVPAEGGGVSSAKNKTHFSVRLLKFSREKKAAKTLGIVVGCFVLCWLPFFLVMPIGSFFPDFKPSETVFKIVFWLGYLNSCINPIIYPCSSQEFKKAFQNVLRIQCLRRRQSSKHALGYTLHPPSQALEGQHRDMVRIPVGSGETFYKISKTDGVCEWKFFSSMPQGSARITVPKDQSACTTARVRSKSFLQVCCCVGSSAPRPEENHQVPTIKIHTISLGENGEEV
In words: Displacement of [3H]prazosin from alpha1 adrenoceptor in rat cerebral cortex after 30 mins by beta scintillation counting. The assay is classed as tissue-based. The gist of the method: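 Rat cerebral cortex homogenized in 50 mM Tris-HCl, pH 7.6, centrifuged twice at 20000 × g and resuspended at 10 mg wet weight/ml. Tissue incubated with [3H]-prazosin (19.5 Ci/mmol) and test compound for 30 min at 25 °C. Samples filtered on GF/B and counted by scintillation; three-parameter logistic fit of percent binding.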

The target in assay [2] is Adrenergic receptor alpha-1 (Rattus norvegicus) (UniProt P15823+P23944+P43140). The assay can be described thus: Antagonist activity at alpha1 adrenoceptor in Wistar rat denuded thoracic aorta rings assessed as inhibition of phenylephrine-induced contraction after 20 mins. The assay is classed as functional, tissue-based. The gist of the method:
(§1)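 Male Wistar rats (200-350 g) anaesthetised with thiopental sodium (75 mg/kg ip). Endothelium-denuded thoracic aortic rings, about 4 mm, held in Krebs-Henseleit at 37 °C, pH 7.4, gassed O2/CO2 19:1. Cumulative phenylephrine curves run over 3×10⁻⁹–3×10⁻⁶ M, before and after 20 min with one antagonist concentration per ring (3–4 levels), 60 min recovery between curves. Schild pA2 used if slope is unity, otherwise pKB; ≥5 experiments.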

Assay [3] deals with T1, Adrenergic receptor alpha-1. In words: Competitive antagonist activity at alpha1 adrenoceptor in Wistar rat denuded thoracic aorta rings assessed as inhibition of phenylephrine-induced contractions after 20 mins. The assay is classed as functional, tissue-based. The procedure, abridged:
as §1

In assay [1], `COc1ccc(/C=C2\NC(=O)N(CC(O)CN3CCN(c4ccccc4)CC3)C2=O)cc1OC.Cl` (racemic) registered a Ki of 197.6 nM.
Still for that read-out and setting: under `COc1cccc(/C=C2\NC(=O)N(CC(O)CN3CCN(c4ccccc4)CC3)C2=O)c1OC.Cl` (racemic) stands 318.8 nM; under `COc1ccccc1N1CCN(CC(O)CN2C(=O)N/C(=C\c3ccccc3)C2=O)CC1.Cl` (racemic), 285.9 nM; under `CCOc1ccccc1N1CCN(CC(O)CN2C(=O)N/C(=C\c3ccc(OC)cc3OC)C2=O)CC1.Cl` (racemic), 231 nM.
Still for that read-out and setting: under `Cl.O=C1N/C(=C\c2ccc(Cl)cc2)C(=O)N1CC(O)CN1CCN(c2ccccc2)CC1` (racemic) stands 3700 nM.
In turn, `COc1ccccc1N1CCN(CC(O)CN2C(=O)N/C(=C\c3ccc(Cl)cc3)C2=O)CC1.Cl` (racemic) came in with an inhibition constant (Ki) in assay [1] of 86.3 nM. Moreover, in assay [2], the inhibition result was “Dose-dependent effect” and the pKb was determined as 7.58.
For the molecule `CCOc1ccccc1N1CCN(CC(O)CN2C(=O)N/C(=C\c3ccc(Cl)cc3)C2=O)CC1.Cl` (racemic), the Ki in assay [1] amounted to 59.1 nM. Moreover, in assay [2], the inhibition result is “Dose-dependent effect” and the pKb was determined as 9.01.
In turn, `CCOc1ccccc1N1CCN(CC(O)CN2C(=O)N/C(=C\c3ccc(N(C)C)cc3)C2=O)CC1.Cl` (racemic) returned a Ki in assay [1] of 8700 nM.
In assay [1], `COc1ccc(/C=C2\NC(=O)N(CC(O)CN3CCN(c4ccccc4OC)CC3)C2=O)c(OC)c1.Cl` (racemic) gave a Ki of 52.2 nM. Also, in assay [2], the inhibition entry was “Dose-dependent effect” and the pKb came out at 8.95.
In assay [1], `CCOc1ccccc1N1CCN(CC(O)CN2C(=O)N/C(=C\c3ccccc3)C2=O)CC1.Cl` (racemic) displayed a Ki of 91.4 nM. In assay [2], the inhibition entry is “Dose-dependent effect” and the negative logarithm of the Kb (pKb) stood at 7.66.
With `COc1ccc(/C=C2\NC(=O)N(CC(O)CN3CCN(c4ccccc4OC)CC3)C2=O)cc1OC.Cl` (racemic), the Ki in assay [1] is given as 44.5 nM. In addition, in assay [3], the pA2 stood at 7.56. Moreover, in assay [2], the inhibition entry was “Dose-dependent effect”.
For the molecule `COc1ccccc1N1CCN(CC(O)CN2C(=O)N/C(=C\c3cccc(OC)c3OC)C2=O)CC1.Cl` (racemic), the Ki in assay [1] amounted to 70 nM. The pA2 in assay [3] was 7.55. In addition, in assay [2], the inhibition entry was “Dose-dependent effect”.
`CCOc1ccccc1N1CCN(CC(O)CN2C(=O)N/C(=C\c3cccc(OC)c3OC)C2=O)CC1.Cl` (racemic) showed a Ki in assay [1] of 72.1 nM. Besides, in assay [2], the inhibition entry was “Dose-dependent effect” and the negative logarithm of the Kb (pKb) was 7.53.
As for `COc1ccccc1N1CCN(CC(O)CN2C(=O)N/C(=C\c3ccc(N(C)C)cc3)C2=O)CC1.Cl` (racemic), the inhibition constant Ki in assay [1] is 834.9 nM. This counts as sub-micromolar.
